Assay results from ChEMBL document CHEMBL5053555, “Design, Synthesis, and Evaluation of Potent, Selective, and Bioavailable AKT Kinase Degraders” (J Med Chem, 2021).
One block for each compound: values may come before it. Activity calls are given as the source filed them. No cut-off for these calls is given here.

Tests used:
BT-474 [1] = assay: Antiproliferative activity against human BT-474 cells assessed as growth inhibition incubated for 5 days by IncuCyte live-cell imaging analysis; format: functional; details: BT-474, 120 h, time 5 day
MDA-MB-468 [2] = assay: Induction of apoptosis in human MDA-MB-468 cells at 2.5 uM measured upto 120 hrs by IncuCyte live-cell automated imaging analysis; format: functional
How it was run: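 MDA-MB-468 cells (1–3 × 10³/well, triplicate wells) grown with compound in DMEM/10% FBS at 37 °C, 5% CO₂. DRAQ7 at 1.5 μM was added to the medium, and apoptotic red-fluorescent counts were imaged on an IncuCyte over 5 days.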

[3] = mouse, in vivo, ip, 50 mg/kg, 2 h
MDA-MB-468 [4] = assay: Antiproliferative activity against human MDA-MB-468 cells assessed as growth inhibition incubated for 5 days by IncuCyte live-cell imaging analysis; format: functional; details: MDA-MB-468, 120 h, time 5 day
BT-474 [5] = assay: Inhibition of colony formation in human BT-474 cells at 0.1 to 10 uM after 14 days by crystal violet staining based assay; format: functional, cell-based; details: dose 0.1-10 µM, time 14.0 day
How it was run: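 BT474 cells were cultured 14 days with compound, and medium plus compound was replenished every 2 days. Viable cells were stained with 0.5% crystal violet and quantified.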

Mus musculus = assay: Toxicity in Swiss albino mouse assessed as tolerability at 50 mg/kg, ip measured upto 8 hrs by LC-MS/MS method; format: organism-based; details: in vivo
PC-3 = assay: Antiproliferative activity against human PC-3 cells assessed as growth inhibition incubated for 5 days by IncuCyte live-cell imaging analysis; format: functional; details: PC-3, 120 h, time 5 day
[6] = target: T1, Protein cereblon/AKT (Homo sapiens) (UniProt P31751+Q9Y243+P31749+Q96SW2); assay: Protac activity at CRBN/AKT in human PC-3 cells assessed as reduction in total AKT level at 1 uM after 24 hrs by Western blot analysis; format: cell-based
How it was run: (§1)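 PC3 cells were exposed to compound at 1 μM for 24 h, with GSK690693 as reference inhibitor. Lysates were immunoblotted for total AKT, P-AKT S473, P-PRAS40 T246 and P-S6 S240/244, with β-actin as loading control. Detection was by HRP chemiluminescence on film.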

[7] = target: T1, Protein cereblon/AKT (Homo sapiens); assay: Protac activity at CRBN/AKT in human PC-3 cells assessed as reduction in phosphorylated AKT level at 1 uM after 24 hrs by Western blot analysis; format: cell-based; how it was run: as §1
[8] = target: T2, von Hippel-Lindau disease tumor suppressor/AKT (Homo sapiens) (UniProt P31751+Q9Y243+P31749+P40337); assay: Protac activity at VHL/AKT in human PC-3 cells assessed as reduction in total AKT level at 1 uM after 24 hrs by Western blot analysis; format: cell-based; how it was run: as §1
[9] = target: T2, von Hippel-Lindau disease tumor suppressor/AKT (Homo sapiens); assay: Protac activity at VHL/AKT in human PC-3 cells assessed as reduction in phosphorylated AKT level at 1 uM after 24 hrs by Western blot analysis; format: cell-based; how it was run: as §1
[10] = target: T2, von Hippel-Lindau disease tumor suppressor/AKT (Homo sapiens); assay: Protac activity at VHL/AKT in human BT-474 cells assessed as reduction in phosphorylated AKT level at 5 to 10 uM after 24 hrs by Western blot analysis; format: cell-based; details: dose 5-10 µM
How it was run: (§2)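 BT474 cells were treated 24 h with compound and lysed in IP lysis buffer (Tris pH 7.5, Triton X-100, phosphatase and protease inhibitors). Lysates were normalised by BCA and run on 4–12% Bis–Tris gels with PVDF wet transfer. Blots were probed for total AKT, P-AKT S473, P-PRAS40 T246 and P-S6 S240/244, with β-actin loading control and HRP chemiluminescence.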

[11] = target: T2, von Hippel-Lindau disease tumor suppressor/AKT (Homo sapiens); assay: Protac activity at VHL/AKT in human BT-474 cells assessed as reduction in total AKT level at 5 to 10 uM after 24 hrs by Western blot analysis; format: cell-based; details: dose 5-10 µM; how it was run: as §2
[12] = target: T1, Protein cereblon/AKT (Homo sapiens); assay: Protac activity at CRBN/AKT in human BT-474 cells assessed as reduction in PRAS40 phosphorylation at 1 uM after 24 hrs by Western blot analysis; format: cell-based; how it was run: as §2
[13] = target: T1, Protein cereblon/AKT (Homo sapiens); assay: Protac activity at CRBN/AKT in human PC-3 cells assessed as reduction in PRAS40 phosphorylation at 1 uM after 24 hrs by Western blot analysis; format: cell-based; how it was run: as §1
[14] = target: T1, Protein cereblon/AKT (Homo sapiens); assay: Protac activity at CRBN/AKT in human PC-3 cells assessed as reduction in S6 phosphorylation at 1 uM after 24 hrs by Western blot analysis; format: cell-based; how it was run: as §1
in vivo [15] = details: Swiss albino, mouse, ip, 50 mg/kg
in vivo [16] = details: Swiss albino, mouse, ip, 50 mg/kg; remark: listed apart in the source
[17] = target: T2, von Hippel-Lindau disease tumor suppressor/AKT (Homo sapiens); assay: Protac activity at VHL/AKT in human BT-474 cells assessed as reduction in total AKT level after 24 hrs by Western blot analysis; format: cell-based; details: dose 1-10 µM; how it was run: as §2
[18] = target: T2, von Hippel-Lindau disease tumor suppressor/AKT (Homo sapiens); assay: Protac activity at VHL/AKT in human PC-3 cells assessed as reduction in S6 phosphorylation at 1 uM after 24 hrs by Western blot analysis; format: cell-based; how it was run: as §1
[19] = target: T2, von Hippel-Lindau disease tumor suppressor/AKT (Homo sapiens); assay: Protac activity at VHL/AKT in human PC-3 cells assessed as reduction in PRAS40 phosphorylation at 1 uM after 24 hrs by Western blot analysis; format: cell-based; how it was run: as §1

SMILES: Cc1ncsc1-c1ccc([C@H](C)NC(=O)[C@H]2C[C@H](O)CN2C(=O)[C@@H](NC(=O)CCCCCCCCCCC(=O)NCCNC[C@@H](C(=O)N2CCN(c3ncnc4c3[C@H](C)C[C@H]4O)CC2)c2ccc(Cl)cc2)C(C)(C)C)cc1
- GI50 (BT-474 [1]): 3.1 µM

SMILES: C[C@@H]1C[C@@H](O)c2ncnc(N3CCN(C(=O)[C@H](CNCCC(=O)NCCCCCCCCNc4cccc5c4C(=O)N(C4CCC(=O)NC4=O)C5=O)c4ccc(Cl)cc4)CC3)c21 (stereo partly specified)
- Activity (MDA-MB-468 [2]): < 3%
- Cmax [3]: 1400 nM
- GI50 (MDA-MB-468 [4]): 5.7 µM
- GI50 (BT-474 [1]): 0.7 µM
- inhibition (BT-474 [5]): Active
- Activity (Mus musculus): Non-Toxic
- GI50 (PC-3): 7.4 µM

SMILES: CCn1c(-c2nonc2N)nc2c(C#CC(C)(C)O)ncc(OCCCNCCCC(=O)NCCOCCOCCOCCOCCNc3cccc4c3C(=O)N(C3CCC(=O)NC3=O)C4=O)c21 (stereo unspecified)
- Activity [6]: Active
- Activity [7]: Active

SMILES: CCn1c(-c2nonc2N)nc2c(C#CC(C)(C)O)ncc(OCCCNCCCC(=O)NCCOCCOCCOCCOCCOCCNc3cccc4c3C(=O)N(C3CCC(=O)NC3=O)C4=O)c21 (stereo unspecified)
- Activity [6]: Active
- Activity [7]: Active

SMILES: Cc1ncsc1-c1ccc(CNC(=O)[C@@H]2C[C@@H](O)CN2C(=O)[C@@H](NC(=O)COCCNC(=O)CCNC[C@@H](C(=O)N2CCN(c3ncnc4c3[C@H](C)C[C@H]4O)CC2)c2ccc(Cl)cc2)C(C)(C)C)cc1
- Activity [10]: Active
- Activity [11]: Active

SMILES: C[C@@H]1C[C@@H](O)c2ncnc(N3CCN(C(=O)[C@H](CNCCC(=O)NCCCCCCCCNc4cccc5c4C(=O)N(C4CCC(=O)N(C)C4=O)C5=O)c4ccc(Cl)cc4)CC3)c21 (stereo partly specified)
- GI50 (BT-474 [1]): 3.3 µM

SMILES: CCn1c(-c2nonc2N)nc2c(C#CC(C)(C)O)ncc(OCCCNCCCC(=O)NCCOCCOCCNc3cccc4c3C(=O)N(C3CCC(=O)NC3=O)C4=O)c21 (stereo unspecified)
- Activity [6]: Active
- Activity [7]: Active

SMILES: C[C@@H]1C[C@@H](O)c2ncnc(N3CCN(C(=O)[C@H](CNCCNC(=O)CCCCCCCCNc4cccc5c4C(=O)N(C4CCC(=O)NC4=O)C5=O)c4ccc(Cl)cc4)CC3)c21 (stereo partly specified)
- Activity [12]: Active

SMILES: CCn1c(-c2nonc2N)nc2c(C#CC(C)(C)O)ncc(OCCCNCCCC(=O)NCCCCCCCCNc3cccc4c3C(=O)N(C3CCC(=O)NC3=O)C4=O)c21 (stereo unspecified)
- Activity [13]: inactive
- Activity [14]: Active
- Activity [6]: Active
- Activity [7]: Active

SMILES: Cc1ncsc1-c1ccc([C@H](C)NC(=O)[C@@H]2C[C@@H](O)CN2C(=O)[C@@H](NC(=O)CCCCCCCCCCC(=O)NCCNC[C@@H](C(=O)N2CCN(c3ncnc4c3[C@H](C)C[C@H]4O)CC2)c2ccc(Cl)cc2)C(C)(C)C)cc1
- Activity (MDA-MB-468 [2]): < 3%
- Cmax at 2 h (in vivo [15]): 3500 nM
- GI50 (MDA-MB-468 [4]): 3.8 µM
- GI50 (BT-474 [1]): 1.3 µM
- Activity (Mus musculus): Non-Toxic
- GI50 (PC-3): 9.2 µM
- Cmax at 8 h (in vivo [16]): 3000 nM

SMILES: CCn1c(-c2nonc2N)nc2c(C#CC(C)(C)O)ncc(OCCCNCCCC(=O)NCCOCCOCCOCCNc3cccc4c3C(=O)N(C3CCC(=O)NC3=O)C4=O)c21 (stereo unspecified)
- Activity [6]: Active
- Activity [7]: Active

SMILES: Cc1ncsc1-c1ccc(CNC(=O)[C@@H]2C[C@@H](O)CN2C(=O)[C@@H](NC(=O)CCCCNC(=O)CCNC[C@@H](C(=O)N2CCN(c3ncnc4c3[C@H](C)C[C@H]4O)CC2)c2ccc(Cl)cc2)C(C)(C)C)cc1
- Activity [17]: Dose-dependent effect

SMILES: CC(C)NC[C@@H](C(=O)N1CCN(c2ncnc3c2[C@H](C)C[C@H]3O)CC1)c1ccc(Cl)cc1 [IPATASERTIB]
- GI50 (MDA-MB-468 [4]): 3.7 µM
- GI50 (PC-3): 7.6 µM

More lines, now with the values ahead:

- Activity [8]: inactive
- Activity [9]: inactive
SMILES: CCn1c(-c2nonc2N)nc2c(C#CC(C)(C)O)ncc(OCCCNCCCC(=O)NCCOCCC(=O)N[C@H](C(=O)N3C[C@H](O)C[C@H]3C(=O)NCc3ccc(-c4scnc4C)cc3)C(C)(C)C)c21

- Activity [8]: inactive
- Activity [9]: inactive
SMILES: CCn1c(-c2nonc2N)nc2c(C#CC(C)(C)O)ncc(OCCCNCCCC(=O)NCCOCCOCCC(=O)N[C@H](C(=O)N3C[C@H](O)C[C@H]3C(=O)NCc3ccc(-c4scnc4C)cc3)C(C)(C)C)c21

- Activity [8]: inactive
- Activity [9]: inactive
SMILES: CCn1c(-c2nonc2N)nc2c(C#CC(C)(C)O)ncc(OCCCNCCCC(=O)NCCOCC(=O)N[C@H](C(=O)N3C[C@H](O)C[C@H]3C(=O)NCc3ccc(-c4scnc4C)cc3)C(C)(C)C)c21

- Activity [8]: inactive
- Activity [9]: inactive
SMILES: CCn1c(-c2nonc2N)nc2c(C#CC(C)(C)O)ncc(OCCCNCCCC(=O)NCCOCCOCCOCCOCCC(=O)N[C@H](C(=O)N3C[C@H](O)C[C@H]3C(=O)NCc3ccc(-c4scnc4C)cc3)C(C)(C)C)c21

- Activity [8]: inactive
- Activity [9]: inactive
SMILES: CCn1c(-c2nonc2N)nc2c(C#CC(C)(C)O)ncc(OCCCNCCCC(=O)NCCOCCOCC(=O)N[C@H](C(=O)N3C[C@H](O)C[C@H]3C(=O)NCc3ccc(-c4scnc4C)cc3)C(C)(C)C)c21

- Activity [8]: inactive
- Activity [9]: inactive
SMILES: CCn1c(-c2nonc2N)nc2c(C#CC(C)(C)O)ncc(OCCCNCCCC(=O)NCCOCCOCCOCCOCCOCCC(=O)N[C@H](C(=O)N3C[C@H](O)C[C@H]3C(=O)NCc3ccc(-c4scnc4C)cc3)C(C)(C)C)c21

- Activity [8]: inactive
- Activity [9]: inactive
SMILES: CCn1c(-c2nonc2N)nc2c(C#CC(C)(C)O)ncc(OCCCNCCCC(=O)NCCOCCOCCOCCC(=O)N[C@H](C(=O)N3C[C@H](O)C[C@H]3C(=O)NCc3ccc(-c4scnc4C)cc3)C(C)(C)C)c21

- Activity [6]: Active
- Activity [7]: Active
SMILES: CCn1c(-c2nonc2N)nc2c(C#CC(C)(C)O)ncc(OCCCNCCCC(=O)NCCOCCNc3cccc4c3C(=O)N(C3CCC(=O)NC3=O)C4=O)c21 (stereo unspecified)

- Activity [8]: Active
- Activity [18]: Active
- Activity [19]: inactive
- Activity [9]: Active
SMILES: CCn1c(-c2nonc2N)nc2c(C#CC(C)(C)O)ncc(OCCCNCCCC(=O)NCCCCCCCCCCC(=O)N[C@H](C(=O)N3C[C@H](O)C[C@H]3C(=O)NCc3ccc(-c4scnc4C)cc3)C(C)(C)C)c21

- Activity [8]: inactive
- Activity [9]: inactive
SMILES: CCn1c(-c2nonc2N)nc2c(C#CC(C)(C)O)ncc(OCCCNCCCC(=O)NCCOCCOCCOCC(=O)N[C@H](C(=O)N3C[C@H](O)C[C@H]3C(=O)NCc3ccc(-c4scnc4C)cc3)C(C)(C)C)c21
